The values below come from PubChem BioAssay AID2656 (Broad Institute, 2010).

SMILES strings stand for the structures. The source made the active and inactive calls.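 Rule for the calls: active = mean inhibition of serotonin release over both replicates above 50%; inactive = mean inhibition at or below 50%.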

Usually inhibition stands for the relative decrease from the control value, in per cent.

The assay has as its system Human washed platelets, SFLLRN-induced 14C-serotonin release. Nature of the assay: inhibition of SFLLRN-induced dense granule secretion, late-stage follow-up, mechanism study for platelet granule secretion inhibitor project, cell-based, 14C-serotonin release, radioactive (AID 2656). Particulars: at 10 µM; active compounds read high. The essentials:
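Test system: 14C-serotonin-labelled washed platelets | Quantity: 2x10^8 platelets per mL after resuspension | Medium: HEPES-Tyrodes buffer | Dosing: Single compound dose of 10 µM | Times: Compound pre-incubation 15 min, SFLLRN stimulation 15 min | Technique: beta scintillation counting of supernatant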
Regarding `COc1ccc(C(=O)Nc2ccc(N3CCOCC3)cc2)cc1OC`, the inhibition was 9.3% (inactive). The value for `COc1cc2c(cc1OC)-c1cc(Nc3ccccc3C)nc(=O)n1CC2` was 94.8%; that for `CC(=O)Oc1ccc(-c2nc(-c3cccnc3)no2)cc1` was -5.2% (inactive); that for `CCOc1ccc2nc(NCCO)[nH]c2c1` was 9.75% (inactive).

As to `COC(=O)c1nn(-c2ccc3c(c2)CCN3C(C)=O)cc1O`, the inhibition was 12.8% (inactive). The same measure for `O=C(Oc1ccc(Cl)cc1)c1ccc(COC(=O)c2cnccn2)cc1`: 0.5% (inactive); for `COC(=O)c1ccccc1NC(=O)Nc1ccc2c(c1)OCO2`: 15.4% (inactive).
